Peptide text beside a SMILES is read from it. * marks the point of attachment. Cbz = O=C(OCc1ccccc1)*

A short description of series [1]: Inhibition of chymotrypsin-like activity of 20S proteasome in human LCL cells after 12 hrs.
Series [2] has as its system 20S proteasome beta1 subunit (Homo sapiens). Put plainly: Inhibition of PGPH catalytic activity of 20S proteasome beta1 in human LCL cells after 12 hrs.
A short description of series [3]: Inhibition of trypsin-like activity of 20S proteasome beta2 from human LCL cells after 30 mins.
The subject of series [4] is 20S proteasome beta5 subunit (Homo sapiens). As to the kind of experiment: Inhibition of chymotrypsin-like activity of 20S proteasome beta5 in human LCL cells after 12 hrs by in vivo assay.
Series [5] has as its system 20S proteasome beta1 subunit (Homo sapiens). As to the kind of experiment: Inhibition of PGPH catalytic activity of 20S proteasome beta1 in human LCL cells after 12 hrs by in vivo assay.
The nature of series [6]: Inhibition of trypsin-like activity of 20S proteasome beta 2 in human LCL cells after 12 hrs by in vivo assay. In short, it runs like this:
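LCLs exposed to inhibitor for 12 h at 37 °C. Proteasomes then partially purified and incubated 30 min at 37 °C in activity buffer with Suc-LLVY-AMC (chymotrypsin-like), Boc-LRR-AMC (trypsin-like) or Z-LLE-AMC (postacidic). Fluorescence read at ex 360/em 465 nm.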

Series [7] is described as follows: Cytotoxicity against human LCL cells at 10 uM after 3 days by trypan blue exclusion assay. Conditions: 72 h; call rule not given here. Format: cell-based. The essentials: (§1)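 LCL and Burkitt's lymphoma JiJoye cells seeded in duplicate at 50 × 10³ cells/mL in medium with 10% FCS. Exposed to 0.1–10 μM compound or medium alone. Viability and proliferation followed for 3 days by Trypan blue exclusion and cell counting.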

The next series relates to JIYOYE. As to the kind of experiment: Cytotoxicity against human Jijoye cells at 10 uM after 3 days by trypan blue exclusion assay. Format: cell-based. The note with it: 72 h. In short, it runs like this:
as §1

Take `CC[C@H](C)[C@H](NC(=O)[C@H]([C@@H](C)CC)N(C)C(C)=O)C(=O)N[C@H](C(=O)N[C@@H](CC(C)C)C(=O)[C@@]1(C)CO1)[C@@H](C)O` [EPOXOMYCIN]: half-maximal inhibition in series [1] (IC50) required 0.005 µM.

Turning to `CC(C)C[C@@H](/C=C/C(=O)n1cccc1)NC(=O)[C@H](CC(C)C)NC(=O)[C@H](CC(C)C)NC(=O)OCc1ccccc1`, the IC50 (usually the midpoint of a concentration-inhibition curve) in series [2] was 0.091 µM; in series [1], 7.89 µM; in series [3], over 10 µM.

With `CC(C)C[C@@H](/C=C/C(=O)n1cccc1)NC(=O)[C@H](CC(C)C)NC(=O)[C@H](CC(C)C)NC(=O)CCCCCNC(=O)OCc1ccccc1`, the IC50 in series [2] was 0.155 µM; in series [1] it was over 10 µM; in series [3], over 10 µM.

Consider `CC(C)C[C@@H](/C=C/C(=O)n1cccc1)NC(=O)[C@H](CO)NC(=O)[C@@H](NC(=O)CCCCCNC(=O)OCc1ccccc1)C(C)C`, for which the IC50 in series [2] was 0.097 µM; in series [4], over 10 µM; in series [5], 0.147 µM; in series [6], over 10 µM; in series [1], over 10 µM; in series [3], over 10 µM.

Regarding `CC(C)C[C@@H](/C=C/C(=O)n1cccc1)NC(=O)[C@H](CO)NC(=O)[C@@H](NC(=O)CCCCCCCNC(=O)OCc1ccccc1)C(C)C`, the IC50 in series [2] is 0.036 µM; in series [4] it was over 10 µM; in series [5], 0.058 µM; in series [6], over 10 µM; in series [1] it was 5.08 µM; in series [3], over 10 µM. The Activity result (in series [7]; with JIYOYE) was “Not Active” each time.

Turning to `Cc1c(O)cccc1C(=O)N[C@H](C(=O)N[C@@H](CO)C(=O)N[C@H](/C=C/C(=O)n1cccc1)CC(C)C)C(C)C`, the figures for the IC50 in series [2], in series [1] and in series [3] were 0.178 µM, over 10 µM and over 10 µM, respectively.

`CC(C)C[C@@H](/C=C/C(=O)n1cccc1)NC(=O)[C@H](CC(C)C)NC(=O)[C@H](CC(C)C)NC(=O)CCCCCCCNC(=O)OCc1ccccc1`: the IC50 was 0.062 µM in series [2]; over 10 µM in series [4]; 0.116 µM in series [5]; over 10 µM in series [6]; over 10 µM in series [1]; over 10 µM in series [3].

As for `Cc1c(O)cccc1C(=O)N[C@@H](CC(C)C)C(=O)N[C@@H](CC(C)C)C(=O)N[C@H](/C=C/C(=O)n1cccc1)CC(C)C`, the IC50 is 0.065 µM in series [2]; 5.6 µM in series [4]; 0.135 µM in series [5]; over 10 µM in series [6]; 3.63 µM in series [1]; over 10 µM in series [3]. Also, the Activity result (in series [7]; in the series on JIYOYE) was “Not Active” throughout.

Take `CC(C)C[C@@H](C=O)NC(=O)[C@H](CC(C)C)NC(=O)[C@H](CC(C)C)NC(=O)OCc1ccccc1` [MG-132] (Cbz-Leu-Leu-Leu-aldehyde): the results for the half-maximal inhibitory concentration (IC50) in series [1] and in series [3] were 0.002 µM and 1.08 µM, respectively.

On to `CC(C)C[C@@H](/C=C/C(=O)n1cccc1)NC(=O)[C@H](CO)NC(=O)[C@@H](NC(=O)OCc1ccccc1)C(C)C`, for which the IC50 in series [2] was 0.122 µM; in series [1], over 10 µM; in series [3], over 10 µM.

The values above are taken from ChEMBL document CHEMBL1240495, “Alpha,beta-unsaturated N-acylpyrrole peptidyl derivatives: new proteasome inhibitors” (J Med Chem, 2010).
